Source: PubChem
Compounds with a hit are over-represented: about 2% of the library has one in this group of screens.
NR2E3 ag-1 – agonists of human NR2E3 nuclear receptor; Q9Y5X4; CHO-S Gal4-NCOR/VP16-NR2E3 two-hybrid, luciferase; inhibition of corepressor binding, % at 3.98 µM; 360,000 compounds, 0.35% hits; AID 602229;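 active = inhibition above the mean of all tested compounds plus 3 SD, cut at about 70% in these data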;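 also: 0% = DMSO with NR2E3 transfected cells and 100% = cells lacking NR2E3 construct; higher means lower luciferase signal from less NR2E3 corepressor binding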
Target sequence (Q9Y5X4 whole entry, looked up, the tested form may be a part): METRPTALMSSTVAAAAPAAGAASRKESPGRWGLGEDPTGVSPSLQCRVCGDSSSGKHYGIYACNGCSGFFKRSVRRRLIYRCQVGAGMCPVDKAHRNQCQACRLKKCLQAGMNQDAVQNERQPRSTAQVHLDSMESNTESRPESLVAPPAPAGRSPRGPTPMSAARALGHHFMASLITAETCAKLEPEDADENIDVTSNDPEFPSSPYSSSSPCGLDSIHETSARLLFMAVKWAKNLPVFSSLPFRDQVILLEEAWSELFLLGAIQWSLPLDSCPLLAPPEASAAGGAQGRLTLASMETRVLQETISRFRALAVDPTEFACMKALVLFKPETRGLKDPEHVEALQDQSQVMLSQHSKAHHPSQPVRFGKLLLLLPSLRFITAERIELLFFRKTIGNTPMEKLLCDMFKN
FXN GAA850 act – frataxin GAA850 promoter activation; HEK293 lucGAA850 FXN promoter luciferase reporter, 24 h; percent of 10 µM SAHA response; activation, % at 6 µM; 360,000 compounds, 0.56% hits;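 active = activation above the average of all compounds screened plus 3 SD, cutoff fixed separately per campaign, cut at about 7.5% in these data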;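 also: 0% = DMSO wells and 100% = 10 µM SAHA wells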
Myeloid diff MLP – myeloid differentiation induction | ER-HoxA9 myeloid progenitors, lysozyme-GFP differentiation, flow cytometry | calls only at 10 µM | 360,000 compounds, 1% hits | AID 624256;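 active = normalized GFP-positive differentiation at or above the plate's own cutoff, the solvent-only control mean plus 3 SD; inconclusive = no clear call, values can overlap the other calls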;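 also: cells exposed to compound for four days before flow analysis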
T cell modulator – T cell immune modulation candidate; 2C CD8+ T cell-vesicle binding, flow cytometry; active compounds read low; response (vesicle binding), % at 7 µM; 330,000 compounds, 0.068% hits; AID 2052;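 active = response, share of CD8 T cells binding vesicles, and their 90th percentile fluorescence all below set limits, cut at about 80% in these data, passing the limit was not always enough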;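 also: values below 100% mean blocked vesicle binding to the CD8+ T cells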
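Material: 2C TCR transgenic mouse naive CD8+ T cells, MACS-purified. Also added: QL9-charged Drosophila Ld/ICAM-1/B7-1 vesicles. Timing: binding 1.5 h at 37 °C. Measured by: high-throughput flow cytometry with anti-B7-1 and anti-CD8 staining. Read-out: percent CD8+ FL2 mean versus row control. Controls: Unloaded micro-vesicles (low), QL9 vesicles with 0.7% DMSO (high).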
NR2E3 ag-2 – NR2E3 (human) agonism | Q9Y5X4 | GST-NR2E3/biotin-RetCOR TR-FRET, 1536-well | inhibition of corepressor binding, % at 4.78 µM | 320,000 compounds, 0.12% hits | AID 2300;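 active = percent inhibition above the cutoff of mean plus 3 SD of all tested compounds, set per screening campaign, cut at about 20% in these data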;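 also: 0% = DMSO wells and 100% = biotin wells as full block of FRET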
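Test system – NR2E3–RetCOR corepressor complex · Quantity – NR2E3 fusion 1.35 nM · Buffer or medium – Tris pH 7.5 · Incubation – Compound–protein incubation for 5 h at 4 °C · Technique – TR-FRET, Eu(K)-anti-GST donor, streptavidin-D2 acceptor, ex 340, em 617/671 nm · Evaluation – percent inhibition of 671/617 nm emission ratio versus biotin and DMSO controls · Plate – 1536-well format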
NR2E3 ag conf – confirmation of human NR2E3 agonists | inhibition, % at 3.98 µM | 2,300 compounds, 51% hits | shares compounds with NR2E3 ag-1 | CHO-S mammalian two-hybrid NR2E3-NCOR, luciferase luminescence;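 active = average inhibition above a cutoff equal to the mean inhibition of all tested compounds plus one SD, cut at about 70% in these data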;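 also: 0% = DMSO in NR2E3 cells and 100% = DMSO in cells lacking NR2E3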
GAL4-VP16 luc – counter-screen for NR2E3 agonists: GAL4-VP16 reporter inhibitors; shares compounds with NR2E3 ag-1; CHO-S GAL4-VP16 luciferase reporter, luminescence; inhibition, % at 3.98 µM; 2,300 compounds, 29% hits;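 active = mean inhibition above a cutoff equal to the average over all tested compounds plus one standard deviation, cut at about 70% in these data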;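 also: luciferase from a UAS reporter driven by GAL4-VP16 transactivation; 0% = DMSO with VP16-transfected cells and 100% = DMSO with cells lacking VP16; higher means less reporter light so more repression of VP16 activity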
Numbers without * were called inactive; i = inactive; u = inconclusive; x = no result given.

SMILES	NR2E3 ag-1	FXN GAA850 act	Myeloid diff MLP	T cell modulator	NR2E3 ag-2	NR2E3 ag conf	GAL4-VP16 luc
c1ccc(-c2csc3ncnc(NCC4COc5ccccc5O4)c23)cc1 (configuration not stated)	91*	-6	i	144	2	98*	89*
CCNC(=O)C1CCCN(C(=O)c2cccc(OC(F)(F)F)c2)CC1 (configuration not stated)	-10	0	i	x	x	x	x
CC(C)CNc1ncnc2c1ncn2[C@H]1CN(Cc2ccncc2)C[C@@H](CO)O1	7	0	i	x	x	x	x
CC1C(=O)N(Cc2cn(CC3CCCCC3)nn2)CCS(=O)(=O)N1Cc1ccc(-c2ccc(Cl)c(Cl)c2)cc1 (configuration not stated)	5	0	i	x	x	x	x
Cc1ccc(Cl)cc1NC(=O)NCc1cccnc1	12	-1	i	369	x	x	x
C=CCn1c(SCc2ccc(Cl)cc2)nc2c1c(=O)[nH]c(=O)n2C	-6	6	i	128	0	x	x
COc1ccc([C@@H]2[C@@H]3C(=O)N(C(C)(C)C)C(=O)[C@@H]3[C@]3(Cc4ccccc4)C(=O)N(c4cccc(Cl)c4)C(=O)N23)cc1	19	2	i	892	5	x	x
CCc1cc(OCCCSc2nc(C)cc(=O)[nH]2)ccc1Cl	56	0	i	253	3	76*	43
Cc1ccc(-c2nc(CS(=O)(=O)CC(=O)N3CCCCCC3)c(C)o2)cc1	51	0	u	296	-2	7	53
CN(C)S(=O)(=O)N1CCC(Oc2cccc(C(=O)NC3CCCCC3)c2)CC1	48	-5	i	259	-3	24	42
O=C(Nc1cccc2ccccc12)C1CCN(C(=O)NCc2ccccc2)CC1	-6	-1	i	315	4	x	x
Cc1ccc(C2(c3ccc(C)cc3)CC2C(=O)Nc2ccc([N+](=O)[O-])cc2O)cc1 (configuration not stated)	100*	-12	x	601	0	99*	90*
CCOC(=O)c1sc2nc(C)nc(N3CCN(S(=O)(=O)c4ccccc4)CC3)c2c1C	-1	0	i	554	x	x	x
CCN1CCN(CC(=O)Nc2cc3c(cc2C(C)=O)OCO3)CC1	-8	0	i	550	-2	x	x
Cc1cccc(Nc2nc(NCc3ccco3)c3ccccc3n2)c1	74*	-2	i	368	5	100*	87*
CC(=O)Nc1ccc(NC(=O)C(C)Sc2nc3ccccc3c(=O)n2Cc2ccco2)cc1 (configuration not stated)	-8	1	i	229	-2	x	x
CC(C)c1ccc(-c2nc3ccccc3s2)cc1	88*	-18	i	177	3	71*	58
COCCNC(=O)C1(C)CCCN(C(=O)c2ccc3c(c2)CCO3)C1 (configuration not stated)	-13	0	i	x	x	x	x
CC(=O)N1CCOc2ccc(S(=O)(=O)N3CCC(C(=O)NCc4ccc(Cl)cc4)CC3)cc21	12	-2	i	x	x	x	x
O=c1[nH][nH]c2c1[C@H](c1ccccc1)O[C@H](C1CCCCC1)C2	-8	x	i	x	x	x	x
COc1cccc(CN(C)C(=O)c2cccc(S(=O)(=O)N3CCN(c4ccccc4)CC3)c2)c1OC	55	0	i	x	x	81*	58
NC(=O)CC(NC(=O)Cc1cccc2ccccc12)c1ccc(NC2CC3CCC2C3)c([N+](=O)[O-])c1 (configuration not stated)	-45	-1	i	381	-1	x	x
CS(=O)(=O)N(CC(=O)Nc1ccccc1Br)Cc1ccccc1	-32	0	i	216	4	x	x
CCN(CC)S(=O)(=O)c1ccc(N2CCN(c3ccccc3OC)CC2)c(N)c1	105*	-2	i	266	2	93*	74*
O=C1C(Sc2ccccc2)=C[C@@]2(O)CC[C@@H](O)[C@]1(Sc1ccccc1)[C@H]2O	18	x	i	x	x	x	x
SMILES	NR2E3 ag-1	FXN GAA850 act	Myeloid diff MLP	T cell modulator	NR2E3 ag-2	NR2E3 ag conf	GAL4-VP16 luc
Cc1nc(-c2ccccn2)nc(N(C)c2ccccc2)c1Cl	105*	-3	i	350	0	39	17
O=C(Nc1ccc(F)cc1)C(c1ccnc2ccccc12)N1CCN(C(=O)c2ccco2)CC1 (configuration not stated)	x	x	i	x	x	x	x
Nc1nc2c(nnn2C2CC(O)C(CO)O2)c(=O)[nH]1 (configuration not stated)	65	x	i	x	x	-2	17
O=C(c1csc2ccccc12)N1CCN(c2ccc(Cl)c(Cl)c2)CC1	57	-1	i	206	2	81*	61
CCc1cccc(NS(=O)(=O)c2ccc3c(c2)n(C)c(=O)n3C)c1	64	2	i	212	-1	58	44
O=C(Nc1ccc2c(c1)OCCO2)C(C1CC1)N1CCN(c2ccc(C(F)(F)F)cn2)CC1 (configuration not stated)	-20	x	i	x	x	x	x
CC1CCCCN1S(=O)(=O)c1ccc(N(C(=O)c2cnccn2)C(C(=O)NC2CCCC2)c2cccs2)cc1 (configuration not stated)	-1	6	i	248	3	x	x
N#CC1=C(c2ccccc2)/C(=C/c2ccccc2)OC1=O	-21	4	u	314	1	x	x
COc1ccc(CCNC(=O)c2cccc(S(=O)(=O)N3CCc4ccccc4C3)c2)cc1	-16	0	i	261	1	x	x
Cc1[nH]oc(=O)c1N=Nc1ccccc1	75*	0	i	321	-3	-12	-13
CN(CC(=O)NCc1ccc(F)cc1)CC(=O)Nc1ccc(Cl)c(C(F)(F)F)c1	94*	1	i	414	1	53	49
CC1C(=O)N(Cc2cn(CC3CCCCC3)nn2)CCS(=O)(=O)N1Cc1ccc(-c2ccc(Cl)cc2)cc1 (configuration not stated)	59	-1	i	x	x	32	34
N=C1/C(=C\c2ccc(-c3cccc(C(=O)O)c3)o2)C(=O)N=C2SC=C(c3ccccc3)N12	-30	4	i	357	2	x	x
CCOC(=O)N(C)C[C@@H]1OCc2ccccc2-c2c(n(C)c3ccccc23)C(=O)N([C@H](C)CO)C[C@H]1C	-19	-2	i	x	x	x	x
CC(OC(=O)C1CCCCC1)C(=O)Nc1ccc(S(N)(=O)=O)cc1 (configuration not stated)	16	-2	i	754	4	x	x
CC(C)c1cc2c(c(O)c1O)[C@@]13CCCC(C)(C)C1CC2OC3=O (some centres not stated)	85*	2	i	411	2	92*	-5
Cc1cc(C(=O)NNc2ccccc2F)no1	50	2	i	372	-4	48	0
COc1ccc(Cl)cc1-c1cc(C(=O)Nc2ccc(C(C)(C)C)cc2)[nH]n1	17	2	u	x	x	x	x
Cc1ccc(S(=O)(=O)N2CCCCC2)cc1NC(=O)c1ccc(Br)o1	0	0	i	176	1	x	x
O=S(=O)(Nc1cccc2cccnc12)c1ccccc1	86*	-15	u	784	0	18	4
O=C(Nc1ccc(OC(F)(F)F)cc1)C1CCCN(S(=O)(=O)c2cccnc2)C1 (configuration not stated)	49	1	i	212	1	-19	-12
CCOC(=O)c1ccc(NC(=O)Cn2ncc(Cl)c(Cl)c2=O)cc1	43	-13	u	104	-1	x	x
